Measurements taken from the EternaBench riboswitch data.

Test system: MS2 coat protein
Test: apparent Kd, MS2 coat protein; higher = weaker binding; RNA-MaP array; FMN 200 µM where present
Method in brief: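 In 100 mM Tris-HCl pH 7.5, 80 mM KCl, 4 mM MgCl2, BSA, DTT, yeast tRNA and Tween-20, SNAP-549-labelled MS2 coat protein was titrated from 0.7 or 1.5 nM, doubling to 3 µM, over designs transcribed by stalled E. coli RNA polymerase on Illumina sequencing-chip clusters. This was done first without ligand, then with ligand held constant. After green signal was normalised to red-channel RNA signal and control-cluster median Fmax, the apparent Kd was taken as the median of filtered per-cluster binding-curve fits.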

[1] = designed as: ON switch for flavin mononucleotide, no ligand
[2] = ligand present: flavin mononucleotide, designed as: ON switch for flavin mononucleotide
[3] = designed as: OFF switch for flavin mononucleotide, no ligand
[4] = ligand present: flavin mononucleotide, designed as: OFF switch for flavin mononucleotide

| Sequence | apparent Kd [1] | apparent Kd [2] | apparent Kd [3] | apparent Kd [4] |
| --- | --- | --- | --- | --- |
| UUAAUUAAUUAGAAGGCAUGUCAUAAGACAUGAGGAUCACCCAUGUAGUUAAGGCGAAAGCCGCAUGAGGAUAUAUAAAUAUAU | 552 nM | 319 nM |  |  |
| ACAUGAUCAGGAUAUACAUGAGGAUCACCCAUGUUUAUCAAAAAAGGGCCUUCUACAUGUAGAAGGGAUCUUGU |  |  | 14.8 nM | 15.1 nM |
| GGAUCCAACACAGGAUAUGCUGGACCUUGUCCAGCAGAAGGGUGAAGAACAUGAGGAUCACCCAUGUGGAUCCAUAUAUUUAAU | 240 nM | 14.6 nM |  |  |
| UUGAUGUCAUCAGGAUAUAGUAUUUAAGACAUAUAUUUUUUCAAACAUGAGGAUCACCCAUGUCGCUAGAAGGGAUUAUAGAUU |  |  | 41 nM | 35.6 nM |
| UGGUACAUGGGAGGAUAUGGGUUGAUAACAUGAGGAUCACCCAUGUUAAAAUGCCGAAAGGCAAACUAGAAGGCCCAUGUACCU | 443 nM | 32.2 nM |  |  |
| GGGAAGUAAGGAUAUGCUGCUCGUCACUUGCGUGAUGAGUAGCAGAAGGUACAUGAGGAUCACCCAUGUAAAGA |  |  | 29.7 nM | 26.9 nM |
| AUUUAUGGCCAGAAGGACAUGAGGAUCACCCAUGUAGGAUAUGGACGAUUUUACUCGGCGGUUUGUUUAGGAAGCACCGGCGGU | 8 nM | 6.32 nM |  |  |
| ACAUGAUACAAGAAGGAUGAAUUAGAUUUGAUCAUAGGAUAUUGUUAUAUUGUUUACUCUAAUAACAUGAGGAUCACCCAUGUA | 10.4 nM | 6.94 nM |  |  |
| UUUGCAUUCCGAGGAUAUUCAUAUAAUGACUUCACAUGAGGAUCACCCAUGUGGCGAUAGCCUAGGGAGAAGGCGGUUUGCUUU | 25.6 nM | 20.6 nM |  |  |
| GAUUGUGAAGGAUAUACUGGAGGAGUGCGAUAGAAGCACGAACAUGAGGAUCACCCAUGUAGAAGGUCAGGAGU |  |  | 34.5 nM | 21.6 nM |
| GUUCUUCCUGUAAGGAUAUCCAUGUAUCAGUUUAUGGAGAAGGUACAUGAGGAUCACCCAUGUCACCCGCGUUA |  |  | 20.1 nM | 46.1 nM |
| AGUAACAGAGGAUAUACUAUUUUAUGUGUUUGUUAUUUUAAACAUGAGGAUCACCCAUGUAGAAGGCUGAAUAA |  |  | 21.8 nM | 24.1 nM |
| AUACCACGAGGAUAUCGUCUAUUCCACAUGAGGAUCACCCAUGUUAUCCAUGUUUCGUUUCGAGAAGGCGUGGGUU |  |  | 59.9 nM | 42.9 nM |
| AAUAACAGAGGAUAUACUAUUUUAUGUGUUUAUUGUUUUGAACAUGAGGAUCACCCAUGUAGAAGGCUGAUUAA |  |  | 41 nM | 58.7 nM |
| CCCGGUCGAGCAGGAUAUAGACCGCGUGCAUUUCCCUCAGAUUGAGACAUGAGGAUCACCCAUGUCUAGAAGGGUUCACCGAAA |  |  | 5.83 nM | 6.93 nM |
| GGACGUCACAUGAACAUGAGGAUCACCCAUGUAAAUUCUCAUGAGGAUAUGGUUCCUAAUUGGAACCAGAAGGCGUGGACGUCC | 957 nM | 430 nM |  |  |
| GUAGCUAUCGCAGGAUAUCCUCAGGCGAAAGCCACAUGAGGAUCACCCAUGUAAAUUAAGAAUUUGGAGAAGGGCGAUAGCUAC | 479 nM | 27.3 nM |  |  |
| GGACCGCGCAGAGUUGGCGGUCGGCAGGAUAUGACAUGAGGAUCACCCAUGUGAACUCCAUUGGGUCAGAAGGGCCACGACACA |  |  | 22.4 nM | 107 nM |
| UUUUAACAUGAGGAUCACCCAUGUGAGGAUAUCGAAAUUUAUAUUAAUAUUAUUAUUACGAGAAGGCACAUUUU |  |  | 71.9 nM | 91.1 nM |
| AUUAAGAAUGAAGGAUAUCUAAGCGUAAACAAAAGAGAAGGUCAAUAGUACAUGAGGAUCACCCAUGUUAGAAUAGAUGGGAUA |  |  | 117 nM | 103 nM |
| UCAUUAGCGGGCGGAUCGGUUGGACAUGAGGAUCACCCAUGUAGAAGGACCGGUGGAUUCCGGCGGUAGGAUAUACAUUUGGUG |  |  | 12.7 nM | 19.8 nM |

| Sequence | apparent Kd [1] | apparent Kd [2] | apparent Kd [3] | apparent Kd [4] |
| --- | --- | --- | --- | --- |
| CACGUACAUGAGGAUCACCCAUGUUAGGAUAUGCCGGGUUAGAGCCAACUAAAAACCCGUAGAAGGGACGAAAC |  |  | 23.1 nM | 25.3 nM |
| UUAUGAUUAAGAGGAUAUAUACAACAUGAGGAUCACCCAUGUACCCAUGUAGUAGAAGGCUUAUUUUUAUAUAAUAAUAUAAUU | 143 nM | 47.6 nM |  |  |
| GGACAGUCAGGAUAUACAUGAGGAUCACCCAUGUUGAGAUGUGAAAGGGCGGGAGUAGGUAGAAGGGACGAGAG |  |  | 31.3 nM | 27.5 nM |
| GUCAGGUGAGGAUAUACGCGGCUGACGAAACGUUAUACCGAGUAGAAGGCACAUGAGGAUCACCCAUGUUCGGG |  |  | 109 nM | 59.6 nM |
| UAAAUGUGAGGAUAUCAGGUGUGCUAGAAUACUGGUACAUCUGAGAAGGCACAUGAGGAUCACCCAUGUUCCUU |  |  | 16.4 nM | 41 nM |
| CGAGUUUUUGAGAAGGCAUAUUAUAUUAUACCACAUGUUUACAUGAGGAUCACCCAUGUUUCCUAUGAGGAUAUCAGAAUAUCG |  |  | 11.8 nM | 10 nM |
| AAACAUGUCCGAGGAUAUCUGGAAACAUUUCCAAGAGAAGGCGGACAUGAGGAUCACCCAUGUCUCUCCUCAUCAAAUCCAAGA |  |  | 8 nM | 77.4 nM |
| GGACAUUUACAGAAGGGCAAGUUAGAUAGUGAAUAUUUAGAUCUGACUUGCAGGAUAUGUUGAACAUGAGGAUCACCCAUGUCC | 13.7 nM | 10.8 nM |  |  |
| CCGGAAAUACAGGAUAUAGGAGUCAAUAGACUCCUAGAAGGGUAUACAUGAGGAUCACCCAUGUGUCCUACCGG |  |  | 35 nM | 35.6 nM |
| AUUAUACAUGAGGAUCACCCAUGUAAUUAAUUAAUUAAGAUCAAGGAUAUCAGCUCGUUUAGAGCUGAGAAGGUGAUCACAUGU | 356 nM | 295 nM |  |  |
| AAUUUACAUGAGGAUCACCCAUGUGAGGAUAUACACACAUGCUUGUUAUUGCGUGUGUGUAGAAGGCGCGUGAU |  |  | 97.3 nM | 153 nM |
| ACAUGUACAGGAUAUACAUGAGUGAUACACGUAUUUCCACUACAUGAGGAUCACCCAUGUAGAAGGGUACAUGA |  |  | 50.2 nM | 19.5 nM |
| ACACUCUAUGCAGGAUAUCGAGCCUGGGCCUUGUUUUUUGUAAACAUGAGGAUCACCCAUGUCUUCGAGAAGGGCAUAACACCG |  |  | 372 nM | 136 nM |
| UGGGUAAAUGUAGGAUAUCCAUAUUAAUAAUAUGGAGAAGGACAUGAGGAUCACCCAUGUACAGGGAAUUACCCAUUUCCUCUC |  |  | 80.1 nM | 287 nM |
| UAGUACUAGGGAGGAUAUGGGAAGAUACAUGAGGAUCACCCAUGUUUAAGAAUGCCGAGAGGCAACUAGAAGGCCCUAGUACCU | 463 nM | 19.2 nM |  |  |
| AUCAUGUCAGGAUAUAUGACAUGGCUCUUCGGAGCAAGCUCAUAGAAGGGACAUGAGGAUCACCCAUGUAGAGC |  |  | 22.7 nM | 30.5 nM |
| GGGUACAUCGGAGGAUAUCAUGUAAAUACAUGAGGAUCACCCAUGUCGAUGGAGACAUCGGAGAUUGAGAAGGCCGACGUACCG | 187 nM | 9.15 nM |  |  |
| AACAGCUCGUCAGGAUAUAUUAUCUUUUUAUGUAUUUAUGUACAUGAGGAUCACCCAUGUUGUUUGUAGAAGGGACGAGCUGAA |  |  | 30.4 nM | 26.5 nM |
| GGAUUACAUGAGGAUCACCCAUGUGAGGAUAUCGAUGUCCUCAAUGGAGUGCGGGACUCGAGAAGGCACUUGGA |  |  | 338 nM | 168 nM |
| CCUCUGUUAGGAUAUCUUUUGUUCGCCGUAGGUCGGAUCAUGGAGAAGGGACAUGAGGAUCACCCAUGUUUACC |  |  | 29.7 nM | 56.2 nM |
| ACAAAAUUGAUCCAAUUUACCAACAUGAGGAUCACCCAUGUGCAGGAUAUGCUAAAGAUGAAUAAGCAGAAGGGCAAAUACAUA |  |  | 239 nM | 708 nM |
